From ChEMBL document CHEMBL4190230, “Structurally Diverse Diterpenoids from Isodon scoparius and Their Bioactivity” (J Nat Prod, 2017) come the findings set out here.

Each structure is given as a SMILES string.

What all share (format): functional, cell-based
In one assay the test system is HL-60. Description: Antiproliferative activity against human HL60 cells after 48 hrs by MTS assay. The settings on record: HL-60, 48 h. The gist of the method:
(§1)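 Cells grown in RPMI-1640 or DMEM with 10% FBS at 37 °C, 5% CO2. Seeded, 12 h at 37 °C, then 40 μM single-concentration screen, 48 h exposure, MTS read-out. Compounds reaching 50% growth inhibition retested at 0.064, 0.32, 1.6, 8 and 40 μM in triplicate; cisplatin and paclitaxel positive controls; IC50 by Reed and Muench method.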
(Tetrazolium assays rely on reduction of a dye to a coloured formazan, in cell work by metabolically active cells.)

Another assay deals with SMMC-7721. Description: Antiproliferative activity against human SMMC7721 cells after 48 hrs by MTS assay. To be noted: SMMC-7721, 48 h. The method in brief:
as §1

A further assay relates to A549. The experiment in a line: Antiproliferative activity against human A549 cells after 48 hrs by MTS assay. The settings on record: A549, 48 h. The method in brief: as §1
The test system of a further assay is MCF7. The experiment in a line: Antiproliferative activity against human MCF7 cells after 48 hrs by MTS assay. To be noted: MCF7, 48 h. The gist of the method:
as §1

A further assay deals with SW480. Description: Antiproliferative activity against human SW480 cells after 48 hrs by MTS assay. The settings on record: SW480, 48 h. The method in brief:
as §1

The subject of another assay is RAW264.7. Description: Inhibition of LPS-induced NO production in mouse RAW264.7 cells after 18 hrs by Griess assay. The settings on record: RAW264.7, 18 h. The gist of the method: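 RAW264.7 macrophages seeded at 1.5 × 10^5 cells/well, given serial dilutions (top 20 μM) in triplicate, then stimulated with 1 μg/mL LPS for 18 h. Supernatant nitrite measured with Griess reagent, 5 min, absorbance 570 nm. L-NMMA positive control; parallel MTS viability check to exclude cytotoxic interference.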
In general terms: Griess reagent forms a coloured azo dye with nitrite.

In general, IC50 refers to the concentration needed to halve the response being measured. Consider `C=C1[C@@H](O)[C@@]23CC[C@H]4[C@@](C)(CCC[C@@]4(C)C=O)[C@@H]2[C@@H](OC(C)=O)C[C@]1(O)C3`, for which the half-maximal inhibitory concentration (IC50) with HL-60, in the assay with SMMC-7721, in the assay on A549, in the assay with MCF7 and in the assay with SW480 was above 40 µM each time.
Regarding `C=C1[C@@H](O)[C@@]23CC[C@@H]4C(C)(C)[C@H](O)CC[C@@]4(C)[C@@H]2[C@@H](O)C[C@]1(O)C3`, the 50% inhibitory concentration (IC50) with HL-60, in the assay on SMMC-7721, in the assay with A549, in the assay on MCF7 and in the assay on SW480 was above 40 µM in each case.
Turning to `C=C1C(=O)[C@]23C[C@@]1(O)C[C@H](OC(C)=O)[C@H]2[C@@]1(C)[C@H](C[C@H]3O)[C@](C)(CO)CC[C@@H]1O`, the IC50 with HL-60, in the assay on SMMC-7721, in the assay with A549, in the assay on MCF7 and with SW480 was above 40 µM throughout.
On to `C[C@@]1(CO)CCC[C@@]2(C)[C@H]1C[C@@H](O)C1=CC(=O)CC[C@@]12O`, for which the IC50 in the assay with HL-60, in the assay on SMMC-7721, in the assay with A549, in the assay with MCF7 and in the assay on SW480 was above 40 µM each time.
Consider `C=C1[C@@H](O)[C@@]23CC[C@@H]4[C@@](C)(CO)CCC[C@@]4(C)[C@@H]2[C@@H](OC(C)=O)C[C@]1(O)C3`, for which the IC50 with HL-60, in the assay on SMMC-7721, in the assay with A549, in the assay on MCF7 and with SW480 was above 40 µM throughout.
For the compound `C=C1C(=O)[C@]23C[C@@]1(O)C[C@H](OC(C)=O)[C@H]2[C@@]1(C)[C@H](C[C@H]3O)C(C)(C)CC[C@@H]1O`, the half-maximal inhibitory concentration (IC50) worked out at 7 µM with HL-60; 4.7 µM in the assay on SMMC-7721; 19.6 µM with A549; 11 µM in the assay with MCF7; 2.5 µM in the assay on SW480; 3.1 µM in the assay with RAW264.7.
Consider `C=C1C(=O)[C@@]23CC[C@@H]4C(C)(C)[C@@H](O)CC[C@@]4(C)[C@@H]2[C@@H](OC(C)=O)C[C@]1(O)C3`, for which the IC50 in the assay on HL-60 was 1 µM; in the assay with SMMC-7721, 1.5 µM; with A549, 4.4 µM; in the assay on MCF7, 2.9 µM; in the assay on SW480, 0.9 µM; in the assay with RAW264.7, 1 µM.
With `C=C1[C@@H](O)[C@@]23CC[C@@H]4C(C)(C)[C@H](O)CC[C@@]4(C)[C@@H]2[C@@H](OC(C)=O)C[C@]1(O)C3`, the half-maximal inhibitory concentration (IC50) in the assay with HL-60, in the assay on SMMC-7721, in the assay with A549, in the assay on MCF7 and with SW480 was above 40 µM in each case.
Take `C=C1[C@@H](O)[C@@]23CC[C@@H]4[C@@](C)(CO)CCC[C@@]4(C)[C@@H]2[C@@H](O)C[C@]1(O)C3`: the concentration for half-maximal inhibition (IC50) with HL-60, with SMMC-7721, with A549, in the assay on MCF7 and in the assay on SW480 was above 40 µM throughout.
Take `C=C1[C@@H](O)[C@@]23CC[C@@H]4C(C)(C)[C@@H](O)CC[C@@]4(C)[C@@H]2[C@@H](OC(C)=O)C[C@]1(O)C3`: the IC50 in the assay with HL-60, in the assay with SMMC-7721, in the assay with A549, with MCF7 and with SW480 was above 40 µM each time.
Consider `C=C1C(=O)[C@]23C[C@@]1(O)C[C@H](OC(C)=O)[C@H]2[C@@]1(C)[C@H](C[C@H]3O)[C@](C)(COC(C)=O)CC[C@@H]1O`, for which the half-inhibitory concentration (IC50) amounted to 3.2 µM in the assay on HL-60; 3.9 µM with SMMC-7721; 13.4 µM in the assay on A549; 4.8 µM with MCF7; 1.3 µM in the assay with SW480; 1.8 µM in the assay with RAW264.7.
On to `CC(=O)O[C@H]1C(=O)[C@@]2(C)[C@H]([C@H](OC(=O)c3ccccc3)[C@]3(O)C[C@H](OC(=O)[C@H](O)[C@@H](NC(=O)c4ccccc4)c4ccccc4)C(C)=C1C3(C)C)[C@]1(OC(C)=O)CO[C@@H]1C[C@@H]2O` [PACLITAXEL], for which the half-maximal inhibitory concentration (IC50) in the assay with HL-60, in the assay with SMMC-7721, in the assay with A549, in the assay with MCF7 and in the assay on SW480 was below 0.008 µM in each case.
In turn, `CNC(=N)NCCC[C@H](N)C(=O)O` [TILARGININE ACETATE] gave a concentration for half-maximal inhibition (IC50) with RAW264.7 of 39.9 µM. That is a double-digit micromolar value.
